This data set is described as follows: Toxicity liver stage against HepG2, at 10uM. Format: cell-based. The arrangement: test concentration 10 uM, cell line HepG2-A16-CD81EGFP. The note with it: human, HepG2-A16-CD81EGFP cells; read-out: INHIBITION
Summed up:
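Uninfected HepG2-A16-CD81EGFP cells, 3 × 10^3 per well, 1536-well, plated on prespotted compound at 10 μM final, parasite-free screening media added to match infected plates; puromycin 10 μM positive, DMSO 0.5% negative; run in parallel with 48 h PbLuc assay at 37 °C, 5% CO2; viability by CellTiter-Glo luminescence, normalized to controls.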
On to `COc1ccc(NC(=O)CCN2CC=C(c3cnn(C)c3)CC2)cc1Cl`, for which the cytotoxicity at 10 µM amounted to 6.64%.
As to `O=C(CN1CCOCC1)Nc1ncc(Br)cc1Br`, the cytotoxicity at 10 µM was found to be 10.2%.
As for `Cc1ccccc1SC1CCN(C(=O)C2CNCC(=O)N2)CC1` (stereo unspecified), the cytotoxicity at 10 µM is -3.81%.
The figure for `C[C@@H]1CN(Cc2ccccn2)C[C@]12CCN(Cc1cccnc1)C2=O` is -4.54%.
On to `Cc1cc(F)ccc1S(=O)(=O)N1C[C@@H](C)[C@@](C)(O)C1`, for which the cytotoxicity at 10 µM was -7.25%.
For `CC(C)n1cc(CN2CCCN(C(=O)c3ccoc3)CC2)cn1`, the cytotoxicity at 10 µM was -3.44%.
The figure for `O=C(c1cccc2cccnc12)N1CCCN(c2cccnn2)CC1` is -3.2%; for `CC[C@@H]1N(Cc2ccc(F)cc2)CCC[C@]12CCC(=O)N2C` it is 9.42%; for `Cn1cc(NC(=O)Cc2cccs2)c(=O)n(C)c1=O` it is 0.393%.
In the case of `CCOC[C@@H]1CCC[C@@]12CN(Cc1nccs1)CCO2`, the cytotoxicity at 10 µM is 1.77%.
Regarding `Cc1nn(C)c(C)c1S(=O)(=O)N(CC(N)=O)CC(C)C`, the cytotoxicity at 10 µM came out at 10.5%.
In the case of `OC(c1ccccc1)C1CCN(Cc2csc(-c3ncccn3)n2)CC1` (stereo unspecified), the cytotoxicity at 10 µM was -3.87%.
The figure for `CCCN1CCN(C(=O)c2cnccn2)[C@H]2CS(=O)(=O)C[C@H]21` is -19.8%; for `CC(=O)N1CCCN(c2nccc(-c3cn(C)nc3C)n2)CC1` it is 22.3%; for `CN(Cc1nc(-c2cccnc2)no1)C(=O)c1cccn1C` it is -2.85%.
Regarding `FC(F)(F)c1nc(NC2CCCCC2)c2ccccc2n1`, the cytotoxicity at 10 µM worked out at 29.7%.
Regarding `Cn1cc(CN2CCc3nc(-c4ccccn4)nc(O)c3C2)cn1`, the cytotoxicity at 10 µM is -3.81%.
Consider `Cc1cc(C(F)(F)F)nc(CNC(=O)CCn2cccn2)n1`, for which the cytotoxicity at 10 µM was determined as 1.7%.
On to `CCOc1ncccc1NC(=O)N1CCC(CN2CCOCC2)CC1`, for which the cytotoxicity at 10 µM is -13.6%.
The figure for `Nc1cc(-c2cc[nH]n2)nc(N2CCCC2)n1` is 1.56%.
With `O=S(=O)(c1ccccc1)N1C[C@@H]2CCN[C@@H]2C1`, the cytotoxicity at 10 µM is 2.58%.
As for `COc1ccccc1CN1C(=O)O[C@@H]2CN(c3nccs3)C[C@@H]21`, the cytotoxicity at 10 µM stood at 6.27%.
As for `CCOCC1c2c(cnn2C)CCN1C(=O)c1ccncn1` (stereo unspecified), the figure is -141%.
The figure for `CN(CCc1cccs1)C1CCCN(Cc2noc(C3CC3)n2)C1` (stereo unspecified) is -12.5%; for `CCc1nnc2n1CCN(C(=O)c1ccccc1OCC1CC1)C2` it is 2.3%; for `Cc1ccc2nc(C(=O)N3CC(n4nc(C)cc4C)C3)cn2c1` it is 5.53%.
Turning to `COc1cccc(-c2nc(C)c(C(=O)NC(CO)CCSC)s2)c1` (stereo unspecified), the cytotoxicity at 10 µM is -7.71%.
The figure for `Cn1cc(CN2CCC[C@]3(C(=O)O)CN(c4ncccn4)C[C@@H]3C2)cn1` is 4.89%; for `CC(C)c1nc(C(=O)N2CCc3ccccc3C2C(=O)O)cs1` (stereo unspecified) it is 9.63%; for `CC(C)(C)c1cc(NC(=O)CN2CCCCC2Cn2cncn2)on1` (stereo unspecified) it is 0.0788%.
The figure for `CC(C)Oc1cccc(C(=O)Nc2nncs2)c1` is -3.49%; for `CN1CCCc2sc(C(=O)NC3CC3)nc21` it is -149%; for `CCNc1ncc(C(=O)NCc2ccc3nsnc3c2)cn1` it is 2.34%.
With `CCc1cc(CNC(=O)N(C2CC2)C(C)c2ccco2)on1` (stereo unspecified), the cytotoxicity at 10 µM was -0.335%.
Regarding `Cc1nn(-c2ccccc2Cl)c(C)c1CCC(=O)O`, the cytotoxicity at 10 µM came out at 4.68%.
As for `CCN1CCn2c(C)cnc2C12CCN(C(=O)c1cscn1)CC2`, the figure is 6.59%.
For `CN(C)CCO[C@H]1CN(C(=O)c2ccc(C#N)cc2)[C@@H]2COC[C@H]12`, the cytotoxicity at 10 µM turned out to be 0.929%.
As for `CCN(CC)Cc1ccc(C(=O)N2CCN(CC(C)O)CC2)cc1` (stereo unspecified), the cytotoxicity at 10 µM is -12.6%.
The figure for `COc1ccc(CCN2CCCC2Cn2nc(C)nc2C)cc1` (stereo unspecified) is -7.16%; for `O=C(NCC(F)(F)C(F)F)c1cccnc1` it is 15.4%.
For `CC(C)NC(=O)COc1nc(C(C)C)no1`, the cytotoxicity at 10 µM is -3.34%.
In the case of `O=S(=O)(N1CCOCC1)N1CCCC1Cn1cccn1` (stereo unspecified), the cytotoxicity at 10 µM was -8.18%.
On to `Cc1nn(C)c(Cl)c1S(=O)(=O)N(CC(N)=O)CC(C)C`, for which the cytotoxicity at 10 µM was found to be 8.18%.
As for `CNC(=O)Cc1noc(Cc2cccc(Cl)c2)n1`, the figure is 0.335%.
The figure for `O=C1CCN(C(=O)C2(c3ccc(F)cc3)CCCCC2)CCN1` is -7.4%.
The figure for `Cc1nn(Cn2ccc(C(=O)N3CCCCCC3)n2)c(C)c1Cl` is 0.781%; for `CCC=C(C)C(=O)NCc1ccc(OC)nc1` it is -4.13%; for `CN1CCN(C(=O)CCC(=O)c2cccs2)Cc2ccccc21` it is -57.8%.
As to `COC(=O)CSc1nnc(CCNC(=O)OC(C)(C)C)o1`, the cytotoxicity at 10 µM turned out to be 4.34%.
As for `O=C(C1CCCO1)N1CCC(Cn2cc(C3CCCC3)nn2)CC1` (stereo unspecified), the figure is 5.61%; as for `NCC1Cc2cccc(-c3ccc(O)c(F)c3)c2O1` (stereo unspecified), -40.2%; as for `NC(=O)Cn1cc(NC(=O)NCCN2CCc3ccccc3C2)cn1`, -9.52%.
As for `CCCc1nc(C)c(C(=O)NCC2CCN(C3CC3)C2)s1` (stereo unspecified), the figure is -9.34%; as for `CCn1c(C(=O)N2CCN(CC[S+](C)[O-])CC2)cc2ccccc21` (stereo unspecified), -3.49%; as for `Cn1nc(C(=O)NCc2ccc(F)cc2)c2c1CCS(=O)(=O)C2`, 8.02%.
As for `Cn1cc(CN2C[C@H](Oc3ncccc3F)[C@H]3OCCC[C@H]32)cn1`, the figure is 2.72%.
Regarding `CC(C)CNC(=O)CNC(=O)NCC(O)c1ccc2ccccc2c1` (stereo unspecified), the cytotoxicity at 10 µM was -2.52%.
Take `COCCN1C[C@@H]2CN(Cc3ccc(C)s3)CCC[C@]2(C(=O)O)C1`: the cytotoxicity at 10 µM is -96.8%.
The figure for `CO[C@@H]1CCN(Cc2c(C)noc2C)[C@@H]2CN(Cc3ccco3)C[C@@H]21` is 8.64%; for `Cn1cc(-c2ncc3c(c2C(=O)O)CCN(CC2CCOC2)C3)cn1` (stereo unspecified) it is -94.6%; for `CCc1cccc2cc(CNCCOC)c(=O)[nH]c12` it is 1.47%.
As for `CC(=O)Nn1c(C)cc(CN2CCC(C(=O)N3CCCC3)CC2)c1C`, the figure is 1.57%.
With `CC(C)CNC(=O)c1ccc(NC(=O)NCC2CC2)cc1Cl`, the cytotoxicity at 10 µM came out at 7.71%.
The figure for `COc1ncccc1CNC(=O)NC1CCCOc2ccccc21` (stereo unspecified) is -6.14%; for `COCCC(=O)N1Cc2nc3c(C)c(-c4cccs4)nn3c(O)c2C1` it is -1.19%; for `CSCC[C@@H]1CN2CCC[C@H]2CN1Cc1coc2ccc(C)cc2c1=O` it is 2.89%.
The figure for `CN(CC(=O)Nc1ccccc1C(=O)NC1CC1)Cc1ccccc1Cl` is -8.18%; for `CCCn1nc(C)c(C(=O)N[C@@H]2CC[C@@H](N3CCCC3)[C@@H]2O)c1C` it is -4.79%; for `NC(=O)c1csc(C(=O)N2CCCC(n3ccnc3)C2)c1` (stereo unspecified) it is -2.07%.
`Cc1nsc(NC(=O)N2CCN(Cc3ccc(F)cc3)C(=O)C2)n1`: the cytotoxicity at 10 µM came to 1.07%.
The figure for `O=C(CC1CCCO1)Nc1ccn(Cc2cccc3cccnc23)n1` (stereo unspecified) is 2.17%.
The figure for `Cc1ccc(CN2CCC3(CCN(S(=O)(=O)c4ccccc4)C3)C2)o1` (stereo unspecified) is -0.00736%; for `COCC(=O)N1CCC(=O)N(C2CCCC2)Cc2ccccc21` it is -5.2%.
The figure for `Cc1csc(C(C#N)C(=O)NCc2ccccc2)n1` (stereo unspecified) is 4.02%; for `O=C(CCc1nccs1)N1CCN(c2ccccc2F)CC1` it is -9.42%.
As to `CCc1cc(=O)[nH]c(SCc2ccccn2)n1`, the cytotoxicity at 10 µM was -0.543%.
Turning to `COc1ccc(CC(=O)N2CCc3nnc(N(C)C)cc3C2)cc1F`, the cytotoxicity at 10 µM is -9.5%.
In the case of `Cc1ncc(C(=O)NCCOc2ccccc2F)c(C)n1`, the cytotoxicity at 10 µM turned out to be 24.8%.
As for `Cc1sc(CS(C)(=O)=O)nc1-c1ccc(Cl)cc1`, the figure is -4.07%; as for `COCC1CCN(CCCc2cccc(OC)c2)CC1`, -11%; as for `CC(C)Cn1cncc1-c1nc2c([nH]1)CCCNC2=O`, 15%.
As for `CC(C)(C)NC(=O)Cn1nc(C2CC2)cc(C(F)(F)F)c1=O`, the figure is -13.9%.
As for `Cc1noc(C)c1CN1C[C@H]2CC[C@@H](C1)N(Cc1cc(F)cc(F)c1)C2`, the figure is -11.9%; as for `CC(NS(=O)(=O)CC1(C#N)CCCC1)c1cccc(-n2cccn2)c1` (stereo unspecified), 3.15%.
Take `N#Cc1cccc(CN2Cc3nccn3CC(COCC3CC3)C2)c1` (stereo unspecified): the cytotoxicity at 10 µM is -127%.
Take `Cc1nc(C(=O)N2CCN(S(=O)(=O)N(C)C)CC2)c(-c2ccccc2)s1`: the cytotoxicity at 10 µM was determined as 3.67%.
Consider `COc1cc(C)c(C2CC(=O)Nc3cc(NS(C)(=O)=O)ccc32)cc1C` (stereo unspecified), for which the cytotoxicity at 10 µM is -15%.
As to `O=C1COc2c(cccc2C(=O)N2CCCC2Cn2cccn2)N1` (stereo unspecified), the cytotoxicity at 10 µM was -4.47%.
As for `CNC(=O)NC(=O)CN1CCC(c2cccc(F)c2)C1` (stereo unspecified), the cytotoxicity at 10 µM is -8.75%.
As for `O=C(CCNS(=O)(=O)c1ccc(Cl)cc1)NCc1ccoc1`, the figure is -11.8%.
For the molecule `CCn1cc(CN2CCCN(C(=O)c3c(C)oc(C)c3C)CC2)cn1`, the cytotoxicity at 10 µM was -8.89%.
As for `NC(=O)c1ccc(OCCCN2CCC3(CC2)OCCCC3O)cc1` (stereo unspecified), the figure is -1.18%.
Consider `O=c1cc(Cn2cncn2)nc2n1CCCN(Cc1ccoc1)C2`, for which the cytotoxicity at 10 µM turned out to be 3.37%.
The figure for `O=C(NCc1nncn1C1CC1)C1(c2ccccc2)CCOCC1` is 3.31%; for `Cn1cc(C(=O)NCC(Cc2cccc(F)c2)N2CCCCC2=O)nn1` (stereo unspecified) it is -1.13%; for `Cc1csc2c(C3CCCN(C(=O)CCn4cncn4)C3)nc(C)n12` (stereo unspecified) it is 7.96%.

For the origin of these results see ChEMBL document CHEMBL4513216, “Probing the Open Global Health Chemical Diversity Library for Multistage-Active Starting Points for Next-Generation Antimalarials” (ACS Infect Dis, 2020).
